For assay [1], the target named is T1, Angiotensin-converting enzyme (Oryctolagus cuniculus, UniProt P12822).
T1 sequence (P12822 whole entry): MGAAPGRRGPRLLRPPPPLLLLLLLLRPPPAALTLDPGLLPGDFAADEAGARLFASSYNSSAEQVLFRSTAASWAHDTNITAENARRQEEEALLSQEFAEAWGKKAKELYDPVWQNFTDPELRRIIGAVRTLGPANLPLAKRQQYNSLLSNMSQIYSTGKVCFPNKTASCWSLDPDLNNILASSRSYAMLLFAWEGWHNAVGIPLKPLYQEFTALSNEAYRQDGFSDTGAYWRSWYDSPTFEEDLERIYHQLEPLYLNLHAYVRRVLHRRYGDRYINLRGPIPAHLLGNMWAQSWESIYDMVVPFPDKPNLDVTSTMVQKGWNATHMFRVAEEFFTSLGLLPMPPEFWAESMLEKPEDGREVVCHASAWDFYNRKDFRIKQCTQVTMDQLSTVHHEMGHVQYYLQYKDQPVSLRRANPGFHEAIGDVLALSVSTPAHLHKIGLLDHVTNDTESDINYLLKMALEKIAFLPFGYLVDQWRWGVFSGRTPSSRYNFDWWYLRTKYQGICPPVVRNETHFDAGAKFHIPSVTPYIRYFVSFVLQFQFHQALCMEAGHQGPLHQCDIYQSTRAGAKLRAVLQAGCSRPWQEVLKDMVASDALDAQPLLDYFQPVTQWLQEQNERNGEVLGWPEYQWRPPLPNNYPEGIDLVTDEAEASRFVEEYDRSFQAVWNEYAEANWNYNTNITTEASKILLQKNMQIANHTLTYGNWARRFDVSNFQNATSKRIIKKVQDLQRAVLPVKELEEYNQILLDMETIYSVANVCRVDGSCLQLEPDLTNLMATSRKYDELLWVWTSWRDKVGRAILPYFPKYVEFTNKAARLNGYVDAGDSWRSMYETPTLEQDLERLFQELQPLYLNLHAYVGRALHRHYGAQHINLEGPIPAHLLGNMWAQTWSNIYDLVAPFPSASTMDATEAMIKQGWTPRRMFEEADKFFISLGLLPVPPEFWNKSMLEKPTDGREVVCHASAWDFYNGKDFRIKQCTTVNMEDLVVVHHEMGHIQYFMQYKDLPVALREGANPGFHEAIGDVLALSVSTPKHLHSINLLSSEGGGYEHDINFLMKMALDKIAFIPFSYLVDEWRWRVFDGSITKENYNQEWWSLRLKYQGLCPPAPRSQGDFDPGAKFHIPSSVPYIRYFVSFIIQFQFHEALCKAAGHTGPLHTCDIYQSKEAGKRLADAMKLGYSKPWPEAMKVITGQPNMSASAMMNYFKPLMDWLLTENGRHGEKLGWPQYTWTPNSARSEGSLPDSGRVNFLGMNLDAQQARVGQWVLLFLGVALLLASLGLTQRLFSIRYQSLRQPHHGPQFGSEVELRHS
Briefly: Evaluated for inhibitory activity against rabbit lung angiotensin I converting enzyme (ACE) using hippuryl-histidyl-leucine as substrate. As to conditions: read-out: I50.

Assay [2] has as its target T2, Angiotensin-converting enzyme (Rattus norvegicus) (UniProt P47820).
T2 sequence (whole entry): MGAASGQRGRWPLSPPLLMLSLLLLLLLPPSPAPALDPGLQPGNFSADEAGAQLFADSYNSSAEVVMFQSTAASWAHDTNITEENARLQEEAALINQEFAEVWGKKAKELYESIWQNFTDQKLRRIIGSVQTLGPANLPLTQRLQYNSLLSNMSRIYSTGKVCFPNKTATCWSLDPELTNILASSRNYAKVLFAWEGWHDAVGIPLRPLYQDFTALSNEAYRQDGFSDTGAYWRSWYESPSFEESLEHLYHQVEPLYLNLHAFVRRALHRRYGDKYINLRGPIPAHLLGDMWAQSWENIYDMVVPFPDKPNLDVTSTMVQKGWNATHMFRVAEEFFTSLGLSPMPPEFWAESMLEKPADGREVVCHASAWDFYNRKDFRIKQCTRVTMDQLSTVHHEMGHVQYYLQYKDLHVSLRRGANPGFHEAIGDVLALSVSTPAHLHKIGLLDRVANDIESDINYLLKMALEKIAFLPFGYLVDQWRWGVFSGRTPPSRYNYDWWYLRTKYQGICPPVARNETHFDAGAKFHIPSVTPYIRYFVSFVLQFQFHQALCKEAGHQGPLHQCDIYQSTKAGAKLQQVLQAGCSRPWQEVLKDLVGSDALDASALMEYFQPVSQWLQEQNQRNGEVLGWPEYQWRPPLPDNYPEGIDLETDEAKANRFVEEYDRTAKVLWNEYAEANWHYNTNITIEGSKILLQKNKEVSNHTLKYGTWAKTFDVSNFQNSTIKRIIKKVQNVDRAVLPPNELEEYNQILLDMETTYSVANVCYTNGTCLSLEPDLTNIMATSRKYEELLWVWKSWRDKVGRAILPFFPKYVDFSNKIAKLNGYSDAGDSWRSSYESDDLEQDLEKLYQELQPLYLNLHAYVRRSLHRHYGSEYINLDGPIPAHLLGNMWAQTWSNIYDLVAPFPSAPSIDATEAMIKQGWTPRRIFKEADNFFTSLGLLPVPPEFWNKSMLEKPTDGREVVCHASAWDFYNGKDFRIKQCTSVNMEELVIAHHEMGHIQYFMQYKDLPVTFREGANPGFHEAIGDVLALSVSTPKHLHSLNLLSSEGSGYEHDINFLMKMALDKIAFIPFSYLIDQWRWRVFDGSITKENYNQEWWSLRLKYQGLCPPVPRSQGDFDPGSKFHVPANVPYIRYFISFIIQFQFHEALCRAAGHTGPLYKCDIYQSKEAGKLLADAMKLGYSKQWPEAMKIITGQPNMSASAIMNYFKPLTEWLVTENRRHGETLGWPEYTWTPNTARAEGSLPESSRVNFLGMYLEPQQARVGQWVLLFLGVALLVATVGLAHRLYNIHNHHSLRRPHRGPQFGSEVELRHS
Briefly: In vivo dose required to produce 50% inhibition against angiotensin I in normotensive rat after intravenous administration. The format is functional, organism-based. The method, boiled down: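 Conscious, unrestrained male Sprague-Dawley rats (225–275 g) with indwelling aortic and vena caval catheters, recovered ≥2 weeks. […] Compound given iv in 0.1 mL water or 5% NaHCO3, responses followed up to 70 min. Maximum % inhibition is the mean of four rats per dose; ED50 interpolated from plots of ≥3 doses.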

In assay [3] the target is T2, Angiotensin-converting enzyme (Rattus norvegicus). Nature of the assay: In vivo oral activity in normotensive rat and percent maximal inhibition of the angiotensin I pressor response. It counts as functional, organism-based. The method, boiled down: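 Catheterized conscious, unrestrained male Sprague-Dawley rats (225–275 g), recovered ≥2 weeks. […] Oral dose in 0.1 mL water, 5% NaHCO3 or 1% agar suspension. Aortic pressure read by transducer for up to 280 min. Maximum % inhibition is the mean of four animals per dose.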

This passage reports IC50, ED50 and inhibition results from ChEMBL document CHEMBL1124773, “(Phosphinyloxy)acyl amino acid inhibitors of angiotensin converting enzyme. 2. Terminal amino acid analogues of (S)-1-[6-amino-2 [[hydroxy(4-phenylbutyl)phosphinyl]oxy]-1-oxohexyl]-L-proline” (J Med Chem, 1990).

As to `NCCCC[C@H](OP(=O)(O)CCCCc1ccccc1)C(=O)N(CC(=O)O)c1ccccc1`, the IC50 in assay [1] came out at 29 nM. The molecule further gave a median effective dose (ED50) in assay [2] of 0.136 µmol/kg. In addition, in assay [3], the inhibition came out at 53%.

As to `NCCCC[C@H](OP(=O)(O)CCCCc1ccccc1)C(=O)N(CC(=O)O)C1Cc2ccccc2C1`, the IC50 in assay [1] was 27 nM. The ED50 in assay [2] stood at 0.196 µmol/kg.
